SR-BI uptake up = enhances SR-BI lipid uptake from DiI-HDL; CHO ldlA[mSR-BI] cells, DiI-HDL uptake fluorescence, 3 h; 100 = double the neutral-control signal; activation, % at 12.5 µM; 0.096% of 320,000 active; AID 504775;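 active = mean replicate activation of at least 60% and every replicate at or above 60%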;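 note: 0% = median plate neutral-control signal and 100% = twice that signal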
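Material: SR-BI-overexpressing, LDLR-lacking CHO cells | Dosing: Single compound concentration, delivered by pin transfer | Probe or stimulus: Labelled HDL, 10 µg/mL | Signal: Bottom-read cell fluorescence after medium removal, ex 550/em 595 nm | Schedule: 3 h, 37 °C | Evaluation: HDL uptake via cellular fluorescence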
SR-BI HDL uptake = inhibitors of mouse SR-BI mediated HDL lipid uptake; inhibition, % at 12.5 µM; 0.96% of 320,000 active; Q61009; ldlA[mSR-BI] CHO cells, DiI-HDL uptake fluorescence, 3 h;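 active = mean replicate inhibition of at least 70% and a set share of replicates each scoring 70 or more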;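 note: 0% = median of neutral control wells and 100% = median of positive control wells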
Hep lipid drop = modulators of hepatic lipid droplet formation; AML12 mouse hepatocytes, oleate lipid droplets, BODIPY imaging; 0.4% of 240,000 active; inhibition, % at 6.5 µM;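 active = lipid droplet intensity inhibited by at least 50%, with more than 500 cells counted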
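Material: mouse AML12 hepatocyte cell line, fixed after treatment; Timing: compound with oleate, overnight; Technique: high-content imaging of BODIPY-stained droplets and DAPI nuclei; Probe or stimulus: oleate, 100 µM final; Dosing: compound at 6.5 µM only.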
NOD2 RIPK2 PPI = NOD2-RIPK2 protein interaction inhibition; O43353; CHO BLA complementation NOD2-RIPK2, CCF4 ratio; inhibition, % at 4.98 µM; 0.38% of 360,000 active; in the data active = inhibition above about 21%;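 note: 0% = vehicle only and 100% = reference blocker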
TLR9-MyD88 inh = inhibitors of human TLR9-MyD88 binding; Q9NR96+Q99836; CHO BLA complementation TLR9-MyD88, CCF4 FRET ratio; inhibition, % at 4.98 µM; 0.21% of 340,000 active;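 active = inhibition above the mean over all tested compounds plus 3 SD, cut at about 21% in these data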;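 note: 0% = DMSO only wells and 100% = clavulanate BLA inhibitor control wells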
Target sequence (Q99836 whole entry, looked up): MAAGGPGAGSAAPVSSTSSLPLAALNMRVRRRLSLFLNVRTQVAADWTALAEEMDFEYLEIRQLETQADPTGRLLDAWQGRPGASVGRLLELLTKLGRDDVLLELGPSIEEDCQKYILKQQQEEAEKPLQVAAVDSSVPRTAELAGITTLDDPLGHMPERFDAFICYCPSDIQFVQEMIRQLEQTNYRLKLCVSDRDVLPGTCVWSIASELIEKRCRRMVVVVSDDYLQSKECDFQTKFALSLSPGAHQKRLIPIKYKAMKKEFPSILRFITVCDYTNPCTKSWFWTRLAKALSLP
Target sequence (Q9NR96 whole entry, looked up): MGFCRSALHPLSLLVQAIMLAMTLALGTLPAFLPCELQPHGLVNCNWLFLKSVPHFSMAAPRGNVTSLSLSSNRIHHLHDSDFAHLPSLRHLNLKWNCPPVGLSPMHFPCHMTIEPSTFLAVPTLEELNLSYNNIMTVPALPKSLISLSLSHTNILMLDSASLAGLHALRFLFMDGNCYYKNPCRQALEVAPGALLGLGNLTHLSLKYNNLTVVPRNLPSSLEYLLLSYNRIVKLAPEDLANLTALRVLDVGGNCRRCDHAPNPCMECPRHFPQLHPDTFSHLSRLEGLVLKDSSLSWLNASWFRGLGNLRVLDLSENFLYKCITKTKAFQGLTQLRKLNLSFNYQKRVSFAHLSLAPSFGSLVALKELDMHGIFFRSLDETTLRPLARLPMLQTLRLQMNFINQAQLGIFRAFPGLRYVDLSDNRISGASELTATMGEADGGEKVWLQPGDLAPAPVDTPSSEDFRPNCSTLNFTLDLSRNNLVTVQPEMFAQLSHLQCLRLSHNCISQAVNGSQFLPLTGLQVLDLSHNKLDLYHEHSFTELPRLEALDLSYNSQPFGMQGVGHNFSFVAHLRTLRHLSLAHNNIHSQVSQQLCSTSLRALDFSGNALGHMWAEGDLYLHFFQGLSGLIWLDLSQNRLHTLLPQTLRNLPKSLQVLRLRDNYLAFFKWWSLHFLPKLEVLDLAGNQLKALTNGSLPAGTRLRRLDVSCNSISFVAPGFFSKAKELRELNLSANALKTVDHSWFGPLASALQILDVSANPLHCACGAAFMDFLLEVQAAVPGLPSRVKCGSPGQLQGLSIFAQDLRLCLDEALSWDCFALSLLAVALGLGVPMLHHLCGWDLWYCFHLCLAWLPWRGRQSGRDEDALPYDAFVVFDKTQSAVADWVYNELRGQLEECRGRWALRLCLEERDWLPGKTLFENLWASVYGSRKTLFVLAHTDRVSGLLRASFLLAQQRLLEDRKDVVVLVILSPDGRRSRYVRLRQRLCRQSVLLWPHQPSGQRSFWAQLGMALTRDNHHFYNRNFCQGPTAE
TLR4 MyD88 comp = blocks binding of human TLR4 to MyD88; HeLa CL3-4 TLR4/MyD88 BLA complementation, FRET ratio; inhibition, % at 8.4 µM; O00206+Q99836; 0.18% of 200,000 active; in the data active = inhibition above about 25%;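 note: 0% = vehicle and 100% = reference inhibitor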
TLR4 MyD88 cnf = confirmation of human TLR4-MyD88 binding inhibitors | inhibition, % at 8.4 µM | 50% of 350 active | AID 941 | HeLa CL3-4 BLA complementation, CCF4 FRET ratio | shares compounds with TLR4 MyD88 comp;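 active = mean inhibition across three repeat runs above about 25% carried over from the earlier screen, limit read from the data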;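 note: plate controls were DMSO only for no effect and clavulanic acid blocking BLA at full dose for full effect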
BLA inh HeLa = counter-screen for TLR4-MyD88 inhibitors: beta-lactamase reporter inhibitors; shares compounds with TLR4 MyD88 comp; HeLa BLA reporter, CCF4 FRET ratio; inhibition, % at 8.4 µM; 63% of 350 active; AID 1237;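 active = mean inhibition over three repeats above about 26% taken from the earlier screen, limit read from the data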;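 note: HeLa cells stably expressing beta-lactamase reporter as counterscreen for TLR4-MyD88 inhibitors; 0% = DMSO and 100% = clavulanic acid full inhibition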
TLR9-MyD88 conf = confirmation of human TLR9-MyD88 binding inhibitors. shares compounds with TLR9-MyD88 inh. CHO TLR9/MyD88 BLA complementation, CCF4 FRET ratio. inhibition, % at 4.98 µM. 51% of 680 active;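 active = mean inhibition across three repeats above about 21% taken from the earlier screen, limit read from the data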;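 note: blue over green emission ratio reports constitutive TLR9 MyD88 association via BLA complementation; 0% = DMSO vehicle wells and 100% = clavulanate BLA inhibitor wells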
BLA counter-1 = non-selective beta-lactamase inhibitors in TLR9-MyD88 counter-screen; 7% of 680 active; shares compounds with TLR9-MyD88 inh; inhibition, % at 4.98 µM; AID 540251; CHO-BLA cells, CCF4 FRET ratio, BLA reporter;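 active = mean inhibition above a 50% cutoff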;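 note: counterscreen of TLR9-MyD88 hits on CMV-driven BLA in CHO-K1 cells; 0% = DMSO alone and 100% = clavulanate blocking BLA; higher means less blue over green ratio so more BLA blockade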
TLR9 CHO cytotox = CHO cell toxicity counter-screen for TLR9-MyD88 inhibitors; inhibition, % at 4.98 µM; 39% of 680 active; TLR9-MyD88 CHO cells cytotoxicity, luminescence; shares compounds with TLR9-MyD88 inh; in the data active = inhibition above about 11%
NOD2 RIPK2 conf = confirmation of human NOD2-RIPK2 interaction inhibitors | shares compounds with NOD2 RIPK2 PPI | CHO cells, NOD2-RIPK2 BLA complementation, CCF4 FRET | inhibition, % at 4.98 µM | 70% of 1,200 active | AID 624370;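 active = mean inhibition across replicates above a set limit taken from the earlier primary screen, cut at about 21% in these data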;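 note: 0% = DMSO-only wells and the high end = clavulanate BLA-blocked wells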
BLA counter-2 = NOD2-RIPK2 counterscreen BLA reporter activity; shares compounds with NOD2 RIPK2 PPI; CHO BLA reporter, CCF4 FRET ratio; inhibition, % at 4.98 µM; 57% of 1,200 active; AID 624371;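 active = mean inhibition above the low-control mean inhibition plus three low-control SD, cut at about 11% in these data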;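 note: 0% = DMSO only wells and 100% = clavulanate high control wells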
* = called active by the depositor; ? = inconclusive; · = no result given. An excerpt weighted towards active compounds, which were near 1.6% of everything screened.

SMILES	SR-BI uptake up	SR-BI HDL uptake	Hep lipid drop	NOD2 RIPK2 PPI	TLR9-MyD88 inh	TLR4 MyD88 comp	TLR4 MyD88 cnf	BLA inh HeLa	TLR9-MyD88 conf	BLA counter-1	TLR9 CHO cytotox	NOD2 RIPK2 conf	BLA counter-2
CCCN1C(=O)/C(=C/c2ccc(N3CCCC3)c(C)c2)NC1=S	-87	87*	·	35*	35*	37*	37*	69*	26*	28	2	49*	55*
O=C(Nc1ccc2c(c1)N(S(=O)(=O)c1cccs1)CCC2)c1c(F)cccc1Cl	-41	41	·	-24	-1	·	·	·	·	·	·	·	·
C/C(=N\OC(=O)C1CC1)C1CC1c1ccc(F)cc1 (stereo unspecified)	19	-19	-3	-8	4	-5	·	·	·	·	·	·	·
C#CCNC(=O)c1cc2c(Br)ccc(Br)c2nc1N	·	·	·	-20	·	·	·	·	·	·	·	·	·
O=C1C(Cc2ccccc2)Nc2ncnc(N3CCCCC3)c2N1Cc1ccccc1 (stereo unspecified)	4	-4	·	-1	9	·	·	·	·	·	·	·	·
C/C(=N\Nc1ccc([N+](=O)[O-])cc1)c1cc2ccccc2o1	-43	43	7	57*	58*	60*	54*	87*	44*	46	2	67*	72*
Cc1ccnc(N2C(=O)c3cccc4c([N+](=O)[O-])ccc(c34)C2=O)c1	3	-3	5	88*	79*	92*	90*	113*	58*	82*	93*	92*	83*
CS(=O)(=O)N1CCc2ccc(NC(=O)C3CCCO3)cc2C1 (stereo unspecified)	17	-17	-6	-3	-4	·	·	·	·	·	·	·	·
CCOc1ccc(S(=O)(=O)N(CC(=O)N/N=C/c2ccc(-c3ccc([N+](=O)[O-])cc3)o2)c2ccccc2)cc1	-22	22	·	35*	55*	65*	50*	87*	57*	59*	22*	68*	76*
CN(C(=O)c1ccc2c(Cl)c3c(nc2c1)CCC3)c1ccccc1	-25	25	-15	-5	3	-5	·	·	·	·	·	·	·
CN1CCc2nc3sc(C(=O)C45CC6CC(CC(C6)C4)C5)c(N)c3cc2C1	-11	11	·	12	1	7	·	·	·	·	·	·	·
COC(=O)c1ccc(CSC(=N)N)o1	17	-17	2	-5	-5	8	·	·	·	·	·	·	·
CCC(C)(C)NC(=O)C(c1ccc(OC)cc1)N(Cc1ccco1)C(=O)CCC(=O)Nc1cc(C)on1 (stereo unspecified)	-5	5	-6	-5	6	3	·	·	·	·	·	·	·
COc1cc(/C=C/C(=O)CC(=O)/C=C/c2ccc(O)c(OC)c2)ccc1O	-10	41	-40	37*	28*	32*	20	43*	30*	26	7	59*	61*
COc1cc(C2=NOC(C(=O)N3CCCCCC3)C2)cc(OC)c1OC (stereo unspecified)	-10	10	·	-5	-4	6	·	·	·	·	·	·	·
Cc1cc(N2CCN(C)CC2)nc2ccc(NC(=O)CCC(=O)NCc3ccco3)cc12	1	-1	·	-1	3	-2	·	·	·	·	·	·	·
O=C(Cn1ncc(Cl)c(Cl)c1=O)c1ccc(Cl)cc1	17	-17	-6	34*	32*	29*	22	8	18	13	72*	39*	6
O=C(/C=C/NNC(=O)c1ccccc1)c1ccccc1	-71	?	-6	-10	-13	-3	·	·	·	·	·	·	·
CC(=O)Nc1ccc(NC(=O)C2CCN(C(=O)C3CC(=O)N(c4ccc(C)cc4)C3)CC2)cc1 (stereo unspecified)	-18	18	-6	-2	-6	·	·	·	·	·	·	·	·
CN(C)c1ccc(/C=C/c2nc3ccccc3s2)cc1	-8	8	·	22*	30*	45*	44*	68*	46*	59*	26*	57*	70*
CC1(C(=O)NS(=O)(=O)c2ccccc2Cl)CCN1C(=O)CCc1cccs1 (stereo unspecified)	·	·	·	-13	·	·	·	·	·	·	·	·	·
Cc1cccc(C)c1-n1c(C)cc(/C=N\Nc2ccc([N+](=O)[O-])cn2)c1C	-80	80*	-41	30*	44*	29*	35*	64*	31*	27	0	61*	62*
O=c1[nH]c2ccccc2nc1/C=C/c1ccc(O)cc1	-16	16	-16	38*	36*	36*	30*	53*	19	21	6	42*	53*
C/C(=N\Nc1ccc([N+](=O)[O-])cc1)c1ccc2c(c1)OCO2	-52	52	16	23*	32*	32*	35*	60*	28*	27	8	19	25*
O=C1c2cccc3c(N4CCCCC4)ccc(c23)C(=O)N1c1ccccc1O	-20	20	-2	52*	49*	28*	26*	39*	32*	31	7	60*	66*
CC(C)N(C(=O)[C@H]1C[C@H](CC(=O)NCCCn2ccnc2)C(=O)N2CCc3c([nH]c4cc(CCC(=O)N(C)C)ccc34)[C@]12C)C(C)C	2	-2	·	5	0	·	·	·	·	·	·	·	·
CCN(CC)c1ccc(C(=O)NNC(=O)CCNC(=O)c2ccccc2)cc1	-15	15	·	-12	0	·	·	·	·	·	·	·	·
O=C1c2cccc3c([N+](=O)[O-])ccc(c23)C(=O)N1Cc1cccnc1	16	-16	-15	78*	66*	77*	79*	104*	49*	66*	72*	84*	71*
N#C/C(=C/c1ccc(-c2ccc(S(N)(=O)=O)cc2)o1)c1nc2ccccc2s1	-27	27	-6	39*	47*	46*	46*	75*	46*	41	24*	71*	71*
